Results reported in ChEMBL document CHEMBL3585281, “Antibacterial Labdane Diterpenoids from Vitex vestita” (2015).
In brackets after ≈: the same amount, converted by molar mass.

Columns and labels:
Format in all cases: functional
Bacillus cereus [1] = experiment: Antibacterial activity against Bacillus cereus N349 after 18 hrs by agar dilution method; details: N349, 18 h
Outline: (§1)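 Agar-dilution MIC against Gram-positive strains. Compounds in DMSO, geometric dilutions giving final 100−0.75 mg/L in Mueller Hinton agar. Strains grown 18 h at 37 °C in trypticase soy broth, diluted in sterile water, spotted by Steers inoculator (about 1000 UFC/spot). Plates incubated 18 h at 37 °C; DMSO blank; ofloxacin positive control. MIC = lowest concentration with no visible growth.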

Enterococcus faecium [2] = experiment: Antibacterial activity against Enterococcus faecium N733 after 18 hrs by agar dilution method; details: N733, 18 h; outline: as §1
Bacillus spizizenii = experiment: Antibacterial activity against Bacillus subtilis ATCC 6633 after 18 hrs by agar dilution method; details: ATCC 6633, 18 h; outline: as §1
Staphylococcus aureus [3] = experiment: Antibacterial activity against Staphylococcus aureus CIP 53156 after 18 hrs by agar dilution method; details: CIP 53156, 18 h; outline: as §1
Enterococcus faecium [4] = experiment: Antibacterial activity against Enterococcus faecium N823 after 18 hrs by agar dilution method; details: N823, 18 h; outline: as §1
[5] = test system: Staphylococcus saprophyticus; experiment: Antibacterial activity against Staphylococcus saprophyticus E260 after 18 hrs by agar dilution method; details: E260, 18 h; outline: as §1
Staphylococcus aureus [6] = experiment: Antibacterial activity against Staphylococcus aureus ATCC 9144 oxford after 18 hrs by agar dilution method; outline: as §1
Staphylococcus aureus [7] = experiment: Antibacterial activity against Staphylococcus aureus CRBIP 2121 after 18 hrs by agar dilution method; details: CRBIP 2121, 18 h; outline: as §1
Listeria monocytogenes [8] = experiment: Antibacterial activity against Listeria monocytogenes N851 after 18 hrs by agar dilution method; details: N851, 18 h; outline: as §1
Enterococcus gallinarum [9] = experiment: Antibacterial activity against Enterococcus gallinarum N489 after 18 hrs by agar dilution method; details: N489, 18 h; outline: as §1
Listeria monocytogenes [10] = experiment: Antibacterial activity against Listeria monocytogenes CIP 103575 after 18 hrs by agar dilution method; details: CIP 103575, 18 h; outline: as §1
[11] = test system: Staphylococcus epidermidis; experiment: Antibacterial activity against Staphylococcus epidermidis CIP 53124 after 18 hrs by agar dilution method; details: CIP 53124, 18 h; outline: as §1
Enterococcus faecalis [12] = experiment: Antibacterial activity against Enterococcus faecalis N518 after 18 hrs by agar dilution method; details: N518, 18 h; outline: as §1
Mammaliicoccus sciuri = experiment: Antibacterial activity against Staphylococcus sciuri N993 after 18 hrs by agar dilution method; details: N993, 18 h; outline: as §1
Enterococcus faecalis [13] = experiment: Antibacterial activity against Enterococcus faecalis CIP 104676 after 18 hrs by agar dilution method; details: CIP 104676, 18 h; outline: as §1
Enterococcus faecium [14] = experiment: Antibacterial activity against Enterococcus faecium N507 after 18 hrs by agar dilution method; details: N507, 18 h; outline: as §1
Staphylococcus aureus [15] = experiment: Antibacterial activity against Staphylococcus aureus CIP 7625 after 18 hrs by agar dilution method; details: CIP 7625, 18 h; outline: as §1
[16] = test system: Staphylococcus lugdunensis; experiment: Antibacterial activity against Staphylococcus lugdunensis ATCC 43809 after 18 hrs by agar dilution method; details: ATCC 43809, 18 h; outline: as §1
Enterococcus faecalis [17] = experiment: Antibacterial activity against Enterococcus faecalis N491 after 18 hrs by agar dilution method; details: N491, 18 h; outline: as §1
Enterococcus faecium [18] = experiment: Antibacterial activity against Enterococcus faecium CIP 103014 after 18 hrs by agar dilution method; details: CIP 103014, 18 h; outline: as §1
MRC5 [19] = experiment: Cytotoxicity against human MRC5 cells assessed as growth inhibition at 10^-6 M after 72 hrs by MTS assay relative to control; details: MRC5, 72 h, read-out: GI
Outline: (§2)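 Cells from ATCC; HCT-116 grown in RPMI 1640 and MRC5 in DMEM, each with 10% FCS and 1% glutamine, 37 °C, 5% CO2. Seeded at 2.5 × 10^3 cells/well, cultured 24 h, then exposed to compounds at 1 and 10 μM final for 72 h. MTS read-out, absorbance 490 nm; percent index from treated/control OD490 × 100, three experiments.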

[20] = test system: Staphylococcus saprophyticus; experiment: Antibacterial activity against Staphylococcus saprophyticus CIP 76125 after 18 hrs by agar dilution method; details: CIP 76125, 18 h; outline: as §1
[21] = test system: Enterococcus casseliflavus; experiment: Antibacterial activity against Enterococcus casseliflavus CIP 103018 after 18 hrs by agar dilution method; details: CIP 103018, 18 h; outline: as §1
Bacillus cereus [22] = experiment: Antibacterial activity against Bacillus cereus N190 after 18 hrs by agar dilution method; details: N190, 18 h; outline: as §1
Enterococcus avium = experiment: Antibacterial activity against Enterococcus avium CIP 104053 after 18 hrs by agar dilution method; details: CIP 104053, 18 h; outline: as §1
MRC5 [23] = experiment: Cytotoxicity against human MRC5 cells assessed as growth inhibition at 10^-5 M after 72 hrs by MTS assay relative to control; details: MRC5, 72 h, read-out: GI; outline: as §2
Bacillus cereus [24] = experiment: Antibacterial activity against Bacillus cereus CIP 6624 after 18 hrs by agar dilution method; details: CIP 6624, 18 h; outline: as §1
Corynebacterium striatum = experiment: Antibacterial activity against Corynebacterium striatum N840 after 18 hrs by agar dilution method; details: N840, 18 h; outline: as §1
HCT-116 [25] = experiment: Cytotoxicity against human HCT116 cells assessed as growth inhibition at 10^-6 M after 72 hrs by MTS assay relative to control; details: HCT-116, 72 h, read-out: GI; outline: as §2
[26] = test system: Staphylococcus intermedius; experiment: Antibacterial activity against Staphylococcus intermedius N987 after 18 hrs by agar dilution method; details: N987, 18 h; outline: as §1
Staphylococcus aureus [27] = experiment: Antibacterial activity against Staphylococcus aureus CIP 5710 after 18 hrs by agar dilution method; details: CIP 5710, 18 h; outline: as §1
Enterococcus faecalis [28] = experiment: Antibacterial activity against Enterococcus faecalis N520 after 18 hrs by agar dilution method; details: N520, 18 h; outline: as §1
Enterococcus durans = experiment: Antibacterial activity against Enterococcus durans CIP 104999 after 18 hrs by agar dilution method; details: CIP 104999, 18 h; outline: as §1
Streptococcus agalactiae = experiment: Antibacterial activity against Streptococcus agalactiae CIP 103227 after 18 hrs by agar dilution method; details: ATCC 13813, 18 h; outline: as §1
Enterococcus faecium [29] = experiment: Antibacterial activity against Enterococcus faecium N490 after 18 hrs by agar dilution method; details: N490, 18 h; outline: as §1
Enterococcus faecium [30] = experiment: Antibacterial activity against Enterococcus faecium CIP 107387 after 18 hrs by agar dilution method; details: CIP 107387, 18 h; outline: as §1
Enterococcus hirae = experiment: Antibacterial activity against Enterococcus hirae CIP 5855 after 18 hrs by agar dilution method; details: CIP 5855, 18 h; outline: as §1
[31] = test system: Enterococcus casseliflavus; experiment: Antibacterial activity against Enterococcus casseliflavus N487 after 18 hrs by agar dilution method; details: N487, 18 h; outline: as §1
Listeria innocua = experiment: Antibacterial activity against Listeria innocua E044 after 18 hrs by agar dilution method; details: E044, 18 h; outline: as §1
[32] = test system: Staphylococcus haemolyticus; experiment: Antibacterial activity against Staphylococcus haemolyticus CIP 8156 after 18 hrs by agar dilution method; details: CIP 8156, 18 h; outline: as §1
HCT-116 [33] = experiment: Cytotoxicity against human HCT116 cells assessed as growth inhibition at 10^-5 M after 72 hrs by MTS assay relative to control; details: HCT-116, 72 h, read-out: GI; outline: as §2
Bacillus cereus [34] = experiment: Antibacterial activity against Bacillus cereus N258 after 18 hrs by agar dilution method; details: N258, 18 h; outline: as §1
Listeria monocytogenes [35] = experiment: Antibacterial activity against Listeria monocytogenes N783 after 18 hrs by agar dilution method; details: N783, 18 h; outline: as §1
Staphylococcus aureus [36] = experiment: Antibacterial activity against Staphylococcus aureus CIP 483 after 18 hrs by agar dilution method; details: CIP 483, 18 h; outline: as §1
Enterococcus gallinarum [37] = experiment: Antibacterial activity against Enterococcus gallinarum N492 after 18 hrs by agar dilution method; details: N492, 18 h; outline: as §1
Staphylococcus aureus [38] = experiment: Antibacterial activity against Staphylococcus aureus CIP 53154 after 18 hrs by agar dilution method; details: CIP 53154, 18 h; outline: as §1
Enterococcus gallinarum [39] = experiment: Antibacterial activity against Enterococcus gallinarum CIP 105985 after 18 hrs by agar dilution method; details: CIP 105985, 18 h; outline: as §1
Enterococcus faecalis [40] = experiment: Antibacterial activity against Enterococcus faecalis CIP 103214 after 18 hrs by agar dilution method; details: CIP 103214, 18 h; outline: as §1
Staphylococcus aureus [41] = experiment: Antibacterial activity against Staphylococcus aureus ATCC 25923 after 18 hrs by agar dilution method; details: ATCC 25923, 18 h; outline: as §1
Listeria monocytogenes [42] = experiment: Antibacterial activity against Listeria monocytogenes N836 after 18 hrs by agar dilution method; details: N836, 18 h; outline: as §1

- MIC (Bacillus cereus [1]): 46 µM (≈ 16.1 µg/mL)
- MIC (Enterococcus faecium [2]): > 46 µM
- MIC (Bacillus spizizenii): 46 µM (≈ 16.1 µg/mL)
- MIC (Staphylococcus aureus [3]): > 46 µM
- MIC (Enterococcus faecium [4]): > 46 µM
- MIC [5]: > 46 µM
- MIC (Staphylococcus aureus [6]): > 46 µM
- MIC (Staphylococcus aureus [7]): > 46 µM
- MIC (Listeria monocytogenes [8]): > 46 µM
- MIC (Enterococcus gallinarum [9]): > 46 µM
- MIC (Listeria monocytogenes [10]): > 46 µM
- MIC [11]: > 46 µM
- MIC (Enterococcus faecalis [12]): > 46 µM
- MIC (Mammaliicoccus sciuri): > 46 µM
- MIC (Enterococcus faecalis [13]): > 46 µM
- MIC (Enterococcus faecium [14]): > 46 µM
- MIC (Staphylococcus aureus [15]): > 46 µM
- MIC [16]: > 46 µM
- MIC (Enterococcus faecalis [17]): > 46 µM
- MIC (Enterococcus faecium [18]): > 46 µM
- MIC [20]: > 46 µM
- MIC [21]: > 46 µM
- MIC (Bacillus cereus [22]): 23 µM (≈ 8.06 µg/mL)
- MIC (Enterococcus avium): > 46 µM
- MIC (Bacillus cereus [24]): 46 µM (≈ 16.1 µg/mL)
- MIC (Corynebacterium striatum): > 46 µM
- MIC [26]: > 46 µM
- MIC (Staphylococcus aureus [27]): > 46 µM
- MIC (Enterococcus faecalis [28]): > 46 µM
- MIC (Enterococcus durans): > 46 µM
- MIC (Streptococcus agalactiae): > 46 µM
- MIC (Enterococcus faecium [29]): > 46 µM
- MIC (Enterococcus faecium [30]): > 46 µM
- MIC (Enterococcus hirae): > 46 µM
- MIC [31]: > 46 µM
- MIC (Listeria innocua): > 46 µM
- MIC (Bacillus cereus [34]): 46 µM (≈ 16.1 µg/mL)
- MIC (Listeria monocytogenes [35]): > 46 µM
- MIC (Staphylococcus aureus [36]): > 46 µM
- MIC (Enterococcus gallinarum [37]): > 46 µM
- MIC (Staphylococcus aureus [38]): > 46 µM
- MIC (Enterococcus gallinarum [39]): > 46 µM
- MIC (Enterococcus faecalis [40]): > 46 µM
- MIC (Staphylococcus aureus [41]): > 46 µM
- MIC (Listeria monocytogenes [42]): > 46 µM
Structure (SMILES): CC1(C)CCC[C@]2(C)[C@@H]1CC[C@]1(CO)O[C@@H](C3=CC(=O)OC3O)C[C@H]12 (stereo not given in full)
- inhibition of growth at 1 µM (MRC5 [19]): 29%
- inhibition of growth at 10 µM (MRC5 [23]): 92%
- inhibition of growth at 1 µM (HCT-116 [25]): 0%
- MIC [32]: > 46 µM
- inhibition of growth at 10 µM (HCT-116 [33]): 84%
